Results taken from paper PMC4372064 (ACS Chemical Neuroscience, 2014).
“Also recorded” adds a separate entry of the source. Where two headings read alike, the source gives them in different places.

Tests used:
[1] = system: rats (tibial-nerve injury model); assay: Tibial-nerve injury; assay type: in vivo, rat
[2] = system: voltage-gated sodium channels in rat embryonic cortical neurons; assay: Whole-cell patch clamp, inactivation protocol, rat embryonic cortical neurons; assay type: cell-based; conditions: 10 μM
[3] = system: voltage-gated sodium channels in rat embryonic cortical neurons; assay type: cell-based; conditions: 10 μM
[4] = system: voltage-gated sodium channels in rat embryonic cortical neurons; assay: Whole-cell patch clamp, steady-state activation, rat embryonic cortical neurons; assay type: cell-based; conditions: 10 μM
[5] = system: mice (6 Hz psychomotor seizure model); conditions: ip, 32 mA, [time of peak effect, h], (95% CI); cited from earlier work
rat (MES seizure model) = conditions: po, (95% CI), cited from earlier work
[6] = system: rat (behavioral toxicity); conditions: po, h]; cited from earlier work
[7] = system: mice (formalin pain model); conditions: 8 mg/kg; cited from earlier work
[8] = molecular target: T1, sodium channels in CAD cells (Mus musculus, UniProt Q62205); conditions: cited from earlier work
[9] = system: Na+ currents in CAD cells; conditions: 100 μM; cited from earlier work
[10] = molecular target: T1, sodium channels in CAD cells; assay: Whole-cell patch clamp, steady-state fast inactivation, CAD cells; assay type: cell-based
Outline: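 CAD cells were recorded by whole-cell clamp at room temperature, with 3 s between pulses. Steady-state fast inactivation was induced by a previously described protocol. Test compound was applied at 10 μM (10–200 μM for one compound) versus 0.1% DMSO control. Each recording was fitted to a Boltzmann function to give V1/2 and slope k, which were averaged (mean ±SEM). Cells numbered 3–7 per condition, compared by Student's t test or one-way ANOVA.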

[11] = system: Na+ currents in CAD cells; assay: Whole-cell patch clamp, frequency; assay type: cell-based, mouse; conditions: 100 μM
Outline: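 Whole-cell voltage clamp was done at room temperature on CAD cells (Ham's F12/DMEM, 10% FBS, 1% pen/strep, 37 °C, 5% CO2, passaged 1:5 every 3–5 days). Criteria were access resistance <3 MΩ and −P/4 leak subtraction. Cells were held at −80 mV and given 20 ms pulses to −10 mV at 10 Hz. Peak currents were compared with the first pulse against 0.1% DMSO control, with test compound at 10 or 100 μM.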

mice (MES seizure model) = conditions: ip, (95% CI), cited from earlier work
scMet seizure model = conditions: cited from earlier work

T1 sequence (Q62205 whole entry): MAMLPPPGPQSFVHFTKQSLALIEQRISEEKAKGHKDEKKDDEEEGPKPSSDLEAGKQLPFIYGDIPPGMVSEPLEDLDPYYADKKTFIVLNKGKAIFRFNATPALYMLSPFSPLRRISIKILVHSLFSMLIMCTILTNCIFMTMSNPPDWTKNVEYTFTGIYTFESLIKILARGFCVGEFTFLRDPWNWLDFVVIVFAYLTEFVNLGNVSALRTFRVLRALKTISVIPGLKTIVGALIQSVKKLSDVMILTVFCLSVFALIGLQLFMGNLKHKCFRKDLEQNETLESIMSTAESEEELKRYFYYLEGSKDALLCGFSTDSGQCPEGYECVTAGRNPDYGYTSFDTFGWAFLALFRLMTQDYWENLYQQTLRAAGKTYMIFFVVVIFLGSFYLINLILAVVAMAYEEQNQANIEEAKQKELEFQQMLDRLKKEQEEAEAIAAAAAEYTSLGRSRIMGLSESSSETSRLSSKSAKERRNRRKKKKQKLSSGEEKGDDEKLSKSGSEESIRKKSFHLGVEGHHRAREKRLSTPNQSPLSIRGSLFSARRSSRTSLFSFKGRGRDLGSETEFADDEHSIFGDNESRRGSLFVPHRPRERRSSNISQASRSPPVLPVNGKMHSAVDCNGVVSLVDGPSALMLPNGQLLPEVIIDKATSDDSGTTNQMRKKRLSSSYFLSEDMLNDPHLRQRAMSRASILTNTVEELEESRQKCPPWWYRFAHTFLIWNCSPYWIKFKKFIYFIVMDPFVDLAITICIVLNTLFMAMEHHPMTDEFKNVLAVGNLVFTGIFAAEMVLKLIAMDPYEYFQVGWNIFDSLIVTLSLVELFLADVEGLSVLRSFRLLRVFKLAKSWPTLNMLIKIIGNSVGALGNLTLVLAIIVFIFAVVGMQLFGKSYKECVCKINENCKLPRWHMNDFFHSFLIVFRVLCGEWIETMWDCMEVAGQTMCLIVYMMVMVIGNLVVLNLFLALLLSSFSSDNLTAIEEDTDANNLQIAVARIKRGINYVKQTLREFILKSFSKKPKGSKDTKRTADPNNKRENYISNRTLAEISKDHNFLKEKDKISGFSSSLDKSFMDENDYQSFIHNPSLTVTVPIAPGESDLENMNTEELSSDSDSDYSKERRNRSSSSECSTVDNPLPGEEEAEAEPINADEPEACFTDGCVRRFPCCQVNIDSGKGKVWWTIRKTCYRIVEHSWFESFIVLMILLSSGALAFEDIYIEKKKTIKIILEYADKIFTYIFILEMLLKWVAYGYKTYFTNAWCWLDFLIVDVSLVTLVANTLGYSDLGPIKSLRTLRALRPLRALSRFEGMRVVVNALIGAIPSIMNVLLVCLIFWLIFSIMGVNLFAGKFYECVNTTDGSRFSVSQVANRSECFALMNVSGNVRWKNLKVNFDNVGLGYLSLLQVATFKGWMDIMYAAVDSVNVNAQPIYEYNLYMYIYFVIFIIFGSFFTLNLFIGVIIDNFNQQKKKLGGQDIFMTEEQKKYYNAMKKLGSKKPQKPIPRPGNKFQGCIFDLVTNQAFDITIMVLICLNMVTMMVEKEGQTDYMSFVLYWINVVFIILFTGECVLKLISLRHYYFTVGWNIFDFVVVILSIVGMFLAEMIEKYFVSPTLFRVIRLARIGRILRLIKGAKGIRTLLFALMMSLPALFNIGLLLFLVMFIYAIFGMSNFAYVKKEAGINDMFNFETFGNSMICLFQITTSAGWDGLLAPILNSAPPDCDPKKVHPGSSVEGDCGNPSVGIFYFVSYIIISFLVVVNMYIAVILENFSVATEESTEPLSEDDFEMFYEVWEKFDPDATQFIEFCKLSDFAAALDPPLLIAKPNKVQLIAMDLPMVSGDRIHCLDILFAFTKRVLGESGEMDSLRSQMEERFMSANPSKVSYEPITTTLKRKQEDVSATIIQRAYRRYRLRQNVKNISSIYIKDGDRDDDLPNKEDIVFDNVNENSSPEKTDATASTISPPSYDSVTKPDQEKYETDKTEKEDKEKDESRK

SMILES: COC[C@@H](NC(C)=O)C(=O)NCc1ccccc1 [(R)-2, (R)-N-benzyl 2-N-acetamido-3-methoxypropionamide]
- reversal of tactile hypersensitivity (% of preinjury values) ([1]; TNI day 14, 10 mg/kg ip, 1 h after administration): ~72%
- effect on sodium channel inactivation (in words) [2]: neither parent compound affected inactivation
- effect on steady-state fast inactivation (in words) [3]: neither (R)-2 nor (S)-3 affected fast inactivation
- effect on steady-state activation of VGSCs (in words) [4]: neither 10 μM (R)-2 nor 10 μM (S)-3 affected the steady-state activation
- 6 Hz ED50 [5]: 10 mg/kg
- MES, ED50 (rat (MES seizure model); [time of peak effect, h]): 3.9 mg/kg
- Tox, TD50 (behavioral toxicity) [6]: >500 [0.5] mg/kg
- activity in the second (inflammation) phase of the formalin model [7]: effective
- effect on sodium channel fast inactivation [8]: did not
- reduction of Na+ currents, frequency (use)-dependence [9]: ~8.8%

SMILES: C[C@H](NCc1ccc(OCc2cccc(F)c2)cc1)C(N)=O [(S)-3, (S)-2-(4′-((3″-fluoro)benzyloxy)benzyl)aminopropionamide]
- effect on mechanical/tactile hypersensitivity (in words) ([1]; TNI day 14, single ip administration, 10 mg/kg): no effect; also recorded: without effect
- effect on VGSC fast inactivation [10]: promoted fast inactivation of VGSCs
- hyperpolarizing shift in V1/2 of fast inactivation vs control (maximum) ([10]; 200 μM): ~21.6 mV
- inhibition of Na+ current, frequency (use)-dependence [11]: ~13%
- effect on sodium channel inactivation (in words) [2]: neither parent compound affected inactivation
- effect on steady-state fast inactivation (in words) [3]: neither (R)-2 nor (S)-3 affected fast inactivation
- effect on steady-state activation of VGSCs (in words) [4]: neither 10 μM (R)-2 nor 10 μM (S)-3 affected the steady-state activation
- MES, ED50 (mice (MES seizure model)): 4.1 (3.0–5.5) mg/kg
- MES, ED50 (rat (MES seizure model)): 12 (10–14) mg/kg
- scMet ED50 (scMet seizure model): 27 mg/kg

SMILES: NC(=O)N1c2ccccc2C=Cc2ccccc21 [carbamazepine]
- effect on tactile hypersensitivity (in words) ([1]; TNI, 65 mg/kg, ip): ineffective

SMILES: O=C1NC(=O)C(c2ccccc2)(c2ccccc2)N1 [phenytoin]
- MES, ED50 (mice (MES seizure model); [time of peak effect, h]): 9.5 mg/kg
- MES, ED50 (rat (MES seizure model); [time of peak effect, h]): 30 mg/kg
